Results from ChEMBL document CHEMBL1138216, “Design and synthesis of novel derivatives of the muscarinic agonist tetra(ethylene glycol)(3-methoxy-1,2,5-thiadiazol-4-yl) [3-(1-methyl-1,2,5,6-tetrahydropyrid-3-yl)-1,2,5-thiadiazol-4-yl] ether (CDD-0304): effects of structural modifications on the binding and activity at muscarinic receptor …” (J Med Chem, 2006).
Residue numbers refer to the chain shown, from its start. Calls of active or inactive are those of the source. The calls are words filed in the database; no cut-off is given here.

Tests used:
[1] = system: T1, Muscarinic acetylcholine receptor M1 (Homo sapiens), P11229 [Q185E]; assay: Agonist activity at human M1 receptor Q185E mutant expressed in A9 L cells assessed as stimulation of phosphoinositide hydrolysis relative to carbachol; format: functional, cell-based; settings: L929
T1 sequence (whole entry): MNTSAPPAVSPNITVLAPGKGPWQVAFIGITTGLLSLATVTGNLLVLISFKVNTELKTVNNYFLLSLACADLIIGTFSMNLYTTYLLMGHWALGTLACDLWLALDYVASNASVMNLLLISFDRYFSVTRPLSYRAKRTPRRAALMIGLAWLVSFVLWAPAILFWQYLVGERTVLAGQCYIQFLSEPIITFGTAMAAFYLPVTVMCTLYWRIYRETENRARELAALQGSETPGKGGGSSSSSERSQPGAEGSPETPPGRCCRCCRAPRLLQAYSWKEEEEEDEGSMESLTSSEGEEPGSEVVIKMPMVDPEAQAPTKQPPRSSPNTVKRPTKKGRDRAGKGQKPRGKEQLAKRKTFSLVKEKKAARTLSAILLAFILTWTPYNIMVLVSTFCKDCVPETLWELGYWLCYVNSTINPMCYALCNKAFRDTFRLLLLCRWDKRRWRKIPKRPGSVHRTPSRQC
Outline: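 A9 L cells stably expressing the receptor, seeded 24 h, labelled overnight with 10 µCi/mL [3H]inositol in inositol-free DMEM; ligands in HBSS with 10 mM LiCl, 20 mM HEPES, 37 °C, 1 h; formic acid extraction, inositol phosphates counted by SPA beads.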

[2] = molecular target: Muscarinic acetylcholine receptor M3 (Homo sapiens, UniProt P20309); assay: Agonist activity at human M3 receptor expressed in A9 L cells assessed as stimulation of phosphoinositide hydrolysis; format: functional, cell-based, L929
Sequence of Muscarinic acetylcholine receptor M3 (P20309 whole entry): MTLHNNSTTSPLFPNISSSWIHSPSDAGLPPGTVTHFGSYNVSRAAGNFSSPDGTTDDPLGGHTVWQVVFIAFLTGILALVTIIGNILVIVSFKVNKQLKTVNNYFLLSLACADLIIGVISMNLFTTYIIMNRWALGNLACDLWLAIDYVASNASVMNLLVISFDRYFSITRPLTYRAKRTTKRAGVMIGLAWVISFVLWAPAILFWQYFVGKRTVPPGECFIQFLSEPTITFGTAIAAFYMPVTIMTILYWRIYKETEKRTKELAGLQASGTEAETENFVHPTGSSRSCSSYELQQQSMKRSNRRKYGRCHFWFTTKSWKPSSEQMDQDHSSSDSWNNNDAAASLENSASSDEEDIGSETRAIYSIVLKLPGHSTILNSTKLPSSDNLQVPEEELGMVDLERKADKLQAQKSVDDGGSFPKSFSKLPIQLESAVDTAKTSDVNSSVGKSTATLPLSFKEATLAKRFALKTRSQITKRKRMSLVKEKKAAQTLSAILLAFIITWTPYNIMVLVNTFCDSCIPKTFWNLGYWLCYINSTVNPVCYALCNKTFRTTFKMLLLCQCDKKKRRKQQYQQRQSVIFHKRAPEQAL

[3] = molecular target: T2, Muscarinic acetylcholine receptor M2 (Homo sapiens) (UniProt P08172); assay: Activity at human M2 receptor assessed as inhibition of forskolin-stimulated cAMP accumulation relative to carbachol; format: functional
T2 sequence (whole entry): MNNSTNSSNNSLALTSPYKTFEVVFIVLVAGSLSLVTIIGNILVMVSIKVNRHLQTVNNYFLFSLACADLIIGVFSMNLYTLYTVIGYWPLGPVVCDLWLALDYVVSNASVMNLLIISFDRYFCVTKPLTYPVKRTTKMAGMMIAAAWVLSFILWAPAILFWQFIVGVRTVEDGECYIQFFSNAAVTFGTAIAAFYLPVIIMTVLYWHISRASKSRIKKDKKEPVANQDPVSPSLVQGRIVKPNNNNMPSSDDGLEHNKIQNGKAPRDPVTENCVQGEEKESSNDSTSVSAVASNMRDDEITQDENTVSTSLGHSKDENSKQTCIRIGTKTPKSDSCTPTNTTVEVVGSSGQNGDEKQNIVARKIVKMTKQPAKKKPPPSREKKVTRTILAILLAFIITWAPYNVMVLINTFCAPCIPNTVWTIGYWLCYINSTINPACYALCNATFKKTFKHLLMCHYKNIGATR

[4] = molecular target: T3, Muscarinic acetylcholine receptor M1/M5 chimeric protein (Homo sapiens, UniProt P08912+P11229); assay: Agonist activity at human M1/M5(o2) chimeric receptor expressed in A9 L cells assessed as stimulation of phosphoinositide hydrolysis; format: functional, cell-based, L929
T3 sequence (P11229 whole entry): T1 sequence (whole entry) with E185Q
T3 sequence (P08912 whole entry): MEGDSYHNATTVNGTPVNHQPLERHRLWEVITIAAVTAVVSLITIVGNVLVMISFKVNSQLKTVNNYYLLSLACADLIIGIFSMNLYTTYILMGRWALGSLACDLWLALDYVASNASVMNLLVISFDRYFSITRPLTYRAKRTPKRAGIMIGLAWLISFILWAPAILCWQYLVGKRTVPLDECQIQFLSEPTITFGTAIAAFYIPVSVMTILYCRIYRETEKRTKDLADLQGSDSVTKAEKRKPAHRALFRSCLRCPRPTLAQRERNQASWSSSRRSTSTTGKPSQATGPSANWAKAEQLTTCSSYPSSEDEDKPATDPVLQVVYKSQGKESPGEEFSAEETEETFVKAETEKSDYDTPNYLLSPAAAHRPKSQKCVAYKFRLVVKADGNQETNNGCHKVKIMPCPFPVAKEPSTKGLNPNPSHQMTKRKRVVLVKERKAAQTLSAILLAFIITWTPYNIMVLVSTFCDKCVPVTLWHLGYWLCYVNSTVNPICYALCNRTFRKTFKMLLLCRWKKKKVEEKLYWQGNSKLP

[5] = molecular target: Muscarinic acetylcholine receptor M1 (Homo sapiens, UniProt P11229, E170K); format: functional, cell-based, L929
Sequence of Muscarinic acetylcholine receptor M1 (P11229 whole entry E170K): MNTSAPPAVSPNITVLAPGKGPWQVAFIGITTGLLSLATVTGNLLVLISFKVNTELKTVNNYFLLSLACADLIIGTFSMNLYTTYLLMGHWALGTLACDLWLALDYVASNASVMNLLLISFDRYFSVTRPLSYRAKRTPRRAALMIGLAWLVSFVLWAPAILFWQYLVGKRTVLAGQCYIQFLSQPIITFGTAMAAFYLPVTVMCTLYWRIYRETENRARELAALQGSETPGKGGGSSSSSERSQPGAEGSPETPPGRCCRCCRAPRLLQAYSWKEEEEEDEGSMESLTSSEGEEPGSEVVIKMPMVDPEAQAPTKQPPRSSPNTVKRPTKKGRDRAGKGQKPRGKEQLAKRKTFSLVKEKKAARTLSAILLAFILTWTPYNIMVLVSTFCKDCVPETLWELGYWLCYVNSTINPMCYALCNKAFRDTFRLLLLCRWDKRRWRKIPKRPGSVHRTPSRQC

[6] = molecular target: T3, Muscarinic acetylcholine receptor M1/M5 chimeric protein; assay: Inhibition of [3H](R)-QNB binding to human M1/M5(o2) chimeric receptor expressed in A9 L cells; format: cell-based, A9L
[7] = molecular target: T3, Muscarinic acetylcholine receptor M1/M5 chimeric protein; assay: Inhibition of [3H](R)-QNB binding to human M1/M5(o2o3) chimeric receptor expressed in A9 L cells; format: cell-based, A9L
[8] = molecular target: T3, Muscarinic acetylcholine receptor M1/M5 chimeric protein; assay: Agonist activity at human M1/M5(o3) chimeric receptor expressed in A9 L cells assessed as stimulation of phosphoinositide hydrolysis; format: functional, cell-based, L929
[9] = system: Rattus norvegicus; assay: Antipsychotic activity in Sprague-Dawley rat assessed as ability to reverse apomorphine effect on prepulse inhibition of the startle response at 1 mg/kg, sc; format: functional, organism-based; parameters: dose 1 mg/kg
Outline: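 Male Sprague-Dawley rats, 250-300 g, habituated a day before. Drug in water or saline sc (1 mL/kg) 25 min, apomorphine 1.0 mg/kg 5 min pre-test; muscarinic agonists 0.1-3 mg/kg. Session of 15 each pulse-alone (120 dB, 100 ms) and pulse preceded 200 ms by 20 ms prepulse 12 dB above 70 dB background; 12 rats/group; %PPI calculated.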

| EC50 [2] | Activity [3] | Compound | Smax [1] | EC50 [4] | EC50 [5] | Ki [6] | Ki [7] | EC50 [8] | Imax [3] | Activity [9] |
| --- | --- | --- | --- | --- | --- | --- | --- | --- | --- | --- |
| 25100 nM | inactive | CCCCCCOc1nsnc1C1=CCCN(C)C1 [XANOMELINE] | 86% |  |  |  |  |  |  |  |
|  |  | COc1nsnc1OCCOCCOCCOCCOc1nsnc1C1=CCCN(C)C1 | 14% | 79.4 nM | 2000 nM | 200 nM | 316 nM | 100 nM | 120% | Active |
